Values after ≈ are worked out from the molar mass of the structure shown.
Assays:
Escherichia coli = assay: MIC against aerobic organism Escherichia coli strain 2891; assay type: functional; details: Escherichia coli; read-out: MIC
Method in brief: (§1)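 Agar-dilution MIC in µg/mL against aerobic bacterial strains on tryptocase soy agar, with inoculum applied as spots. Most series used 10^5 cfu per spot, and a later series used 10^4 cfu per spot. In some tables, footnoted strains were instead tested on Mueller-Hinton or nutrient agar. β-Lactamase-producing strains are flagged.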

Klebsiella aerogenes [1] = assay: Minimum inhibitory concentration against aerobic organism Enterobacter aerogenes strain 2828; assay type: functional; method in brief: as §1
Enterobacter cloacae [2] = assay: Minimum inhibitory concentration against aerobic organism Enterobacter cloacae 2646; assay type: functional; method in brief: as §1
Klebsiella pneumoniae [3] = assay: Minimum inhibitory concentration against aerobic organism Klebsiella pneumoniae strain 4005; assay type: functional; method in brief: as §1
Morganella morganii = assay: Minimum inhibitory concentration against aerobic organism Morganella morganii strain 2833; assay type: functional; details: Morganella morganii; read-out: MIC; method in brief: as §1
Pseudomonas aeruginosa [4] = assay: Minimum inhibitory concentration against aerobic organism Pseudomonas aeruginosa strain 2835; assay type: functional; method in brief: as §1
Proteus mirabilis = assay: Minimum inhibitory concentration against aerobic organism Proteus mirabilis strain 2830; assay type: functional; details: Proteus mirabilis; read-out: MIC; method in brief: as §1
Proteus vulgaris = assay: Minimum inhibitory concentration against aerobic organism Proteus vulgaris strain 2829; assay type: functional; details: Proteus vulgaris; read-out: MIC; method in brief: as §1
Salmonella [5] = assay: Minimum inhibitory concentration against aerobic organism Salmonella strain 3860; assay type: functional; method in brief: as §1
Staphylococcus aureus [6] = assay: Minimum inhibitory concentration against aerobic organism Staphylococcus aureus strain 2865; assay type: functional; method in brief: as §1
Staphylococcus aureus [7] = assay: Minimum inhibitory concentration against aerobic organism Staphylococcus aureus strain 2868; assay type: functional; details: Staphylococcus aureus; read-out: MIC; method in brief: as §1
Enterococcus faecalis [8] = assay: Minimum inhibitory concentration against aerobic organisms Streptococcus faecalis strain 2864; assay type: functional; method in brief: as §1
Salmonella [9] = assay: Inhibition zone diameter against aerobic organism Salmonella strain 826
Klebsiella = assay: Inhibition zone diameter against aerobic organism Klebsiella species strain 2921
Serratia marcescens [10] = assay: Inhibition zone diameter against aerobic organism Serratia marcescenes strain 2855
Staphylococcus aureus [11] = assay: Inhibition zone diameter against aerobic organism Staphylococcus aureus strain 2314
Pseudomonas aeruginosa [12] = assay: Inhibition zone diameter against aerobic organism Pseudomonas aeruginosa strain 3350
Streptococcus pyogenes [13] = assay: Inhibition zone diameter against aerobic organism Streptococcus pyogenes strain 2874
Enterobacter cloacae [14] = assay: Minimum inhibitory concentration against aerobic organism Enterobacter cloacae strain 2646; assay type: functional; details: Enterobacter cloacae; read-out: MIC; method in brief: as §1
Enterococcus faecalis [15] = assay: Minimum inhibitory concentration against aerobic organism Streptococcus faecalis strain 2864; assay type: functional; method in brief: as §1
Klebsiella aerogenes [16] = assay: Minimum inhibitory concentration against aerobic organism Enterobacter aerogenes strain 2906; assay type: functional; details: Klebsiella aerogenes; read-out: MIC; method in brief: as §1
Klebsiella pneumoniae [17] = assay: Minimum inhibitory concentration against aerobic organism Klebsiella pneumoniae strain 2882; assay type: functional; details: Klebsiella pneumoniae; read-out: MIC; method in brief: as §1
[18] = Minimum inhibitory concentration against aerobic organism Salmonella schottmuelleri strain 2837; assay type: functional; details: Salmonella; read-out: MIC; method in brief: as §1
Serratia marcescens [19] = assay: Minimum inhibitory concentration against aerobic organism Serratia marcescens strain 2852; assay type: functional; details: Serratia marcescens; read-out: MIC; method in brief: as §1
Streptococcus pyogenes [20] = assay: Minimum inhibitory concentration against aerobic organism Streptococcus pyogenes strain 3124; assay type: functional; details: Streptococcus pyogenes; read-out: MIC; method in brief: as §1
Shigella = assay: Minimum inhibitory concentration against aerobic organism Shigella species strain 2880; assay type: functional; details: Shigella; read-out: MIC; method in brief: as §1

| SMILES | MIC (Escherichia coli) | MIC (Klebsiella aerogenes [1]) | MIC (Klebsiella pneumoniae [3]) | MIC (Morganella morganii) | MIC (Pseudomonas aeruginosa [4]) | MIC (Proteus mirabilis) | MIC (Proteus vulgaris) | MIC (Salmonella [5]) | MIC (Staphylococcus aureus [6]) | MIC (Staphylococcus aureus [7]) | MIC (Enterobacter cloacae [14]) | MIC (Enterococcus faecalis [15]) | also measured |
| --- | --- | --- | --- | --- | --- | --- | --- | --- | --- | --- | --- | --- | --- |
| CC(=O)OCC1=C(C(=O)O)N2C(=O)[C@@H](NC(=O)Cc3cccs3)[C@H]2SC1 [CEPHALOTHIN] | > 128 µg/mL | 32 µg/mL (≈ 80.7 µM) | 0.25 µg/mL (≈ 0.631 µM) | > 128 µg/mL | > 128 µg/mL | 32 µg/mL (≈ 80.7 µM) | 128 µg/mL (≈ 323 µM) | 2 µg/mL (≈ 5.04 µM) | 0.015 µg/mL (≈ 0.0378 µM) | 0.06 µg/mL (≈ 0.151 µM) | – | – | MIC (Enterobacter cloacae [2]): > 128 µg/mL; MIC (Enterococcus faecalis [8]): 8 µg/mL (≈ 20.2 µM) |
| CC(O)[C@H]1C(=O)N2C(C(=O)O)=C(SCCNC3=NCCC3)C[C@H]12 (stereo partly specified) | – | – | – | – | – | – | – | – | – | – | – | – | zone diameter (Salmonella [9]): 28 mm; zone diameter (Klebsiella): 24 mm; zone diameter (Serratia marcescens [10]): 25.5 mm; zone diameter (Staphylococcus aureus [11]): 38 mm; zone diameter (Pseudomonas aeruginosa [12]): 25.5 mm; zone diameter (Streptococcus pyogenes [13]): 40 mm |
| Cc1nnc(SCC2=C(C(=O)[O-])N3C(=O)[C@@H](Nc4cc[n+](COCC(Cl)(Cl)Cl)cc4C(=O)[O-])[C@H]3SC2)s1.[Na+] | 128 µg/mL | > 128 µg/mL | > 128 µg/mL | > 128 µg/mL | > 128 µg/mL | > 128 µg/mL | 16 µg/mL | > 128 µg/mL | 64 µg/mL | > 128 µg/mL | > 128 µg/mL | > 128 µg/mL | – |
| Cn1nnnc1SCC1=C(C(=O)[O-])N2C(=O)[C@@H](Nc3cc[n+](Cc4ccc(F)cc4)cc3)[C@H]2SC1 | < 0.06 µg/mL | 1 µg/mL (≈ 1.95 µM) | 8 µg/mL (≈ 15.6 µM) | 32 µg/mL (≈ 62.3 µM) | > 128 µg/mL | 64 µg/mL (≈ 125 µM) | 0.25 µg/mL (≈ 0.487 µM) | 4 µg/mL (≈ 7.79 µM) | 0.5 µg/mL (≈ 0.974 µM) | 1 µg/mL (≈ 1.95 µM) | 0.125 µg/mL (≈ 0.243 µM) | 128 µg/mL (≈ 249 µM) | – |
| Cn1nnnc1SCC1=C(C(=O)[O-])N2C(=O)[C@@H](Nc3cc[n+](Cc4ccccc4)cc3)[C@H]2SC1 | 0.06 µg/mL (≈ 0.121 µM) | 2 µg/mL (≈ 4.04 µM) | 8 µg/mL (≈ 16.1 µM) | 16 µg/mL (≈ 32.3 µM) | > 128 µg/mL | 32 µg/mL (≈ 64.6 µM) | 1 µg/mL (≈ 2.02 µM) | 1 µg/mL (≈ 2.02 µM) | 0.25 µg/mL (≈ 0.504 µM) | 4 µg/mL (≈ 8.07 µM) | 1 µg/mL (≈ 2.02 µM) | 128 µg/mL (≈ 258 µM) | MIC (Klebsiella aerogenes [16]): 8 µg/mL (≈ 16.1 µM); MIC (Klebsiella pneumoniae [17]): 0.25 µg/mL (≈ 0.504 µM); MIC [18]: < 0.004 µg/mL; MIC (Serratia marcescens [19]): 64 µg/mL (≈ 129 µM); MIC (Streptococcus pyogenes [20]): 0.015 µg/mL (≈ 0.0303 µM); MIC (Shigella): < 0.004 µg/mL |
| Cn1nnnc1SCC1=C(C(=O)[O-])N2C(=O)[C@@H](Nc3cc[n+](COCC(Cl)(Cl)Cl)cc3C(=O)[O-])[C@H]2SC1.[Na+] | 64 µg/mL | > 128 µg/mL | > 128 µg/mL | > 128 µg/mL | > 128 µg/mL | > 128 µg/mL | > 128 µg/mL | > 128 µg/mL | > 128 µg/mL | > 128 µg/mL | > 128 µg/mL | > 128 µg/mL | – |
| CCO[n+]1ccc(N[C@@H]2C(=O)N3C(C(=O)[O-])=C(CSc4nnnn4C)CS[C@H]23)cc1 | 0.125 µg/mL (≈ 0.278 µM) | 32 µg/mL (≈ 71.2 µM) | 128 µg/mL (≈ 285 µM) | > 128 µg/mL | > 128 µg/mL | > 128 µg/mL | 0.25 µg/mL (≈ 0.556 µM) | 128 µg/mL (≈ 285 µM) | 8 µg/mL (≈ 17.8 µM) | > 128 µg/mL | 1 µg/mL (≈ 2.22 µM) | > 128 µg/mL | – |
| O=C(Cc1cccs1)N[C@@H]1C(=O)N2C(C(=O)[O-])=C(C[n+]3ccccc3)CS[C@H]12 [CEPHALORIDINE] | > 128 µg/mL | 8 µg/mL (≈ 19.3 µM) | 0.25 µg/mL (≈ 0.602 µM) | > 128 µg/mL | > 128 µg/mL | 16 µg/mL (≈ 38.5 µM) | > 128 µg/mL | 0.5 µg/mL (≈ 1.2 µM) | 0.25 µg/mL (≈ 0.602 µM) | 4 µg/mL (≈ 9.63 µM) | > 128 µg/mL | 64 µg/mL (≈ 154 µM) | – |
| CC(=O)OCC1=C(C(=O)[O-])N2C(=O)[C@@H](Nc3cc[n+](COCc4ccc([N+](=O)[O-])cc4)cc3)[C@H]2SC1 | 1 µg/mL (≈ 1.94 µM) | > 128 µg/mL | 128 µg/mL (≈ 249 µM) | > 128 µg/mL | > 128 µg/mL | > 128 µg/mL | 1 µg/mL (≈ 1.94 µM) | 128 µg/mL (≈ 249 µM) | 2 µg/mL (≈ 3.89 µM) | 8 µg/mL (≈ 15.5 µM) | 64 µg/mL (≈ 124 µM) | > 128 µg/mL | – |
| CC1(C)S[C@@H]2[C@H](NC=[N+]3CCCCCC3)C(=O)N2[C@H]1C(=O)[O-] | 12.5 µg/mL (≈ 38.4 µM) | 64 µg/mL (≈ 197 µM) | 16 µg/mL (≈ 49.2 µM) | > 128 µg/mL | > 128 µg/mL | > 128 µg/mL | 0.5 µg/mL (≈ 1.54 µM) | 0.125 µg/mL (≈ 0.384 µM) | 8 µg/mL (≈ 24.6 µM) | > 100 µg/mL | – | > 100 µg/mL | MIC (Klebsiella pneumoniae [17]): 100 µg/mL (≈ 307 µM); MIC [18]: 12.5 µg/mL (≈ 38.4 µM); MIC (Shigella): 12.5 µg/mL (≈ 38.4 µM) |
| O=C([O-])C1=C(CSc2cc[n+](Cc3ccccc3)cc2)CS[C@@H]2[C@H]([N-]c3cc[n+](Cc4ccccc4)cc3)C(=O)N12 | < 0.06 µg/mL | 1 µg/mL (≈ 1.72 µM) | 32 µg/mL (≈ 55.1 µM) | > 128 µg/mL | > 128 µg/mL | 128 µg/mL (≈ 220 µM) | < 0.06 µg/mL | 4 µg/mL (≈ 6.89 µM) | < 0.06 µg/mL | 0.25 µg/mL (≈ 0.43 µM) | < 0.06 µg/mL | 64 µg/mL (≈ 110 µM) | – |
| CCOC(=S)SCC1=C(C(=O)[O-])N2C(=O)[C@@H](Nc3cc[n+](Cc4ccccc4)cc3)[C@H]2SC1 | 1 µg/mL (≈ 1.99 µM) | > 128 µg/mL | > 128 µg/mL | > 128 µg/mL | > 128 µg/mL | > 128 µg/mL | 8 µg/mL (≈ 15.9 µM) | 4 µg/mL (≈ 7.97 µM) | 1 µg/mL (≈ 1.99 µM) | 4 µg/mL (≈ 7.97 µM) | 4 µg/mL (≈ 7.97 µM) | > 128 µg/mL | – |
